Molecules are shown by their SMILES.

The nature of the test: Inhibition of carbapenems-resistant Pseudomonas aeruginosa MSC15369 metallo-beta-lactamase IMP-1 expressed in Escherichia coli after 20 mins by spectrophotometry. Put shortly: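 IMP-1 purified from cell extracts by Ni-NTA; 1.0 nM enzyme in 50 mM HEPES pH 7.5 with 100 µM ZnSO4 and 20 µg/ml BSA, preincubated with inhibitor 20 min at room temperature; nitrocefin substrate, initial velocity read at 490 nm; IC50 determined.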
For `O=C(O)c1cccc(-c2ccccc2)c1C(=O)O`, the IC50 (commonly the point on the concentration scale where inhibition reaches its midpoint) was 0.968 µM. To `Cc1cccc(C(=O)O)c1C(=O)O` belongs 160 µM; to `CCCCc1ccc(C(=O)O)c(C(=O)O)c1`, 243 µM. For `O=C(O)c1ccc(-c2cccc(C(=O)O)c2C(=O)O)cc1`, the IC50 was 2.25 µM.

As for `O=C(O)c1ccc(-c2ccccc2)cc1C(=O)O`, the IC50 was greater than 300 µM. Turning to `Cc1ccc(C(=O)O)c(C(=O)O)c1`, the concentration for half-maximal inhibition (IC50) is greater than 300 µM. As to `O=C(O)c1cccc(-c2cccc(C(=O)O)c2C(=O)O)c1`, 17.9 µM corresponded to half-maximal inhibition (IC50). To `O=C(O)c1ccccc1-c1cccc(C(=O)O)c1C(=O)O` belongs 207 µM.

`O=C(O)c1ccccc1C(=O)O` [PHTHALIC ACID] registered an IC50 greater than 100 µM. Turning to `O=C(O)c1cccc(CCCO)c1C(=O)O`, the IC50 was found to be 13.2 µM. The figure for `O=C(O)c1cccc(-c2ccccc2O)c1C(=O)O` is 2.44 µM. For the compound `CCCCc1ccc(C(=O)O)c(C(=O)O)c1C`, the IC50 turned out to be 16 µM.

In turn, `O=C(O)c1cccc(-c2ccc(O)cc2)c1C(=O)O` displayed a half-maximal inhibitory concentration (IC50) of 1.55 µM. In turn, `CC(C)(C)c1ccc(C(=O)O)c(C(=O)O)c1` yielded a 50% inhibitory concentration (IC50) greater than 300 µM. To `O=C(O)c1cccc(-c2cccc(O)c2)c1C(=O)O` belongs 1.75 µM.

These data come from ChEMBL document CHEMBL1155308, “Metallo-beta-lactamase inhibitory activity of phthalic acid derivatives” (Bioorg Med Chem Lett, 2009).
